Key:
Type in all cases: functional
K562 = assay: Growth inhibition of human K562 cells at 10 uM after 48 hrs; conditions: K562, 48 h, read-out: GI
How it was run: (§1)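 Single-dose primary screen in the NCI 60 human tumour cell line panel, run at the NCI facility. The panel covers nine subpanels: leukaemia, non-small cell lung, colon, CNS, melanoma, ovarian, renal, prostate and breast. Read-out was percent growth of treated cells, shown as a mean graph and reported as percent growth inhibition.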

[1] = Growth inhibition of human OVCAR4 cells at 10 uM after 48 hrs; conditions: OVCAR-4, 48 h, read-out: GI; how it was run: as §1
[2] = Growth inhibition of human SF539 cells at 10 uM after 48 hrs; conditions: SF-539, 48 h, read-out: GI
How it was run: (§2)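 NCI 60-cell-line disease-oriented human tumor panel, single-dose primary screen at 10 µM. Data given as mean-graph percent growth of treated cells, reported as percent growth inhibition (GI %).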

MDA-MB-231 = assay: Growth inhibition of human MDA-MB-231 cells at 10 uM after 48 hrs; conditions: MDA-MB-231, 48 h, read-out: GI; how it was run: as §1
SR = assay: Growth inhibition of human SR cells at 10 uM after 48 hrs; conditions: read-out: GI; how it was run: as §2
[3] = Growth inhibition of human Hs 578T cells at 10 uM after 48 hrs; conditions: read-out: GI; how it was run: as §1
[4] = Growth inhibition of human NCI-ADR-RES cells at 10 uM after 48 hrs; conditions: read-out: GI; how it was run: as §1
[5] = Cytotoxicity against human melanoma cells at 10 uM after 48 hrs; conditions: Melanoma cell; for CC50: read-out: LC50 (the source's name); how it was run: as §1
TK-10 = assay: Growth inhibition of human TK10 cells at 10 uM after 48 hrs; conditions: TK-10, 48 h, read-out: GI; how it was run: as §2
PC-3 = assay: Growth inhibition of human PC3 cells at 10 uM after 48 hrs; conditions: PC-3, 48 h, read-out: GI; how it was run: as §1
T47D = assay: Growth inhibition of human T47D cells at 10 uM after 48 hrs; conditions: read-out: GI; how it was run: as §2
[6] = Cytotoxicity against human breast cancer cells at 10 uM after 48 hrs; conditions: Cancer cell lines; how it was run: as §1
[7] = Growth inhibition of human OVCAR5 cells at 10 uM after 48 hrs; conditions: OVCAR-5, 48 h, read-out: GI; how it was run: as §1
SK-OV-3 = assay: Growth inhibition of human SKOV3 cells at 10 uM after 48 hrs; conditions: SK-OV-3, 48 h, read-out: GI; how it was run: as §2
[8] = Growth inhibition of human EKVX cells at 10 uM after 48 hrs; conditions: read-out: GI; how it was run: as §1
NCI-H322M = assay: Growth inhibition of human NCI-H322M cells at 10 uM after 48 hrs; conditions: read-out: GI; how it was run: as §1
NCI-H23 = assay: Growth inhibition of human NCI-H23 cells at 10 uM after 48 hrs; conditions: NCI-H23, 48 h, read-out: GI; how it was run: as §1
SK-MEL-28 = assay: Growth inhibition of human SK-MEL-28 cells at 10 uM after 48 hrs; conditions: SK-MEL-28, 48 h, read-out: GI; how it was run: as §2
[9] = Growth inhibition of human UO31 cells at 10 uM after 48 hrs; conditions: UO-31, 48 h, read-out: GI; how it was run: as §2
[10] = Cytotoxicity against human CNS cancer cells at 10 uM after 48 hrs; conditions: Cancer cell lines; for CC50: read-out: LC50 (the source's name)
MCF7 = assay: Growth inhibition of human MCF7 cells at 10 uM after 48 hrs; conditions: MCF7, 48 h, read-out: GI; how it was run: as §1
SNB-19 = assay: Growth inhibition of human SNB19 cells at 10 uM after 48 hrs; conditions: SNB-19, 48 h, read-out: GI; how it was run: as §2
SF-268 = assay: Growth inhibition of human SF268 cells at 10 uM after 48 hrs; conditions: SF-268, 48 h, read-out: GI; how it was run: as §2
CCRF-CEM = assay: Growth inhibition of human CCRF-CEM cells at 10 uM after 48 hrs; conditions: read-out: GI; how it was run: as §1
[11] = Cytotoxicity against human renal cancer cells at 10 uM after 48 hrs; conditions: Cancer cell lines
SNB-75 = assay: Growth inhibition of human SNB75 cells at 10 uM after 48 hrs; conditions: SNB-75, 48 h, read-out: GI; how it was run: as §2
OVCAR-8 = assay: Growth inhibition of human OVCAR8 cells at 10 uM after 48 hrs; conditions: OVCAR-8, 48 h, read-out: GI; how it was run: as §1
MDA-MB-435 = assay: Growth inhibition of human MDA-MB-435 cells at 10 uM after 48 hrs; conditions: MDA-MB-435, 48 h, read-out: GI; how it was run: as §1
HT-29 = assay: Growth inhibition of human HT-29 cells at 10 uM after 48 hrs; conditions: HT-29, 48 h, read-out: GI; how it was run: as §1
SK-MEL-5 = assay: Growth inhibition of human SK-MEL-5 cells at 10 uM after 48 hrs; conditions: SK-MEL-5, 48 h, read-out: GI; how it was run: as §2
NCI-H226 = assay: Growth inhibition of human NCI-H226 cells at 10 uM after 48 hrs; conditions: NCI-H226, 48 h, read-out: GI; how it was run: as §1
A549 = assay: Growth inhibition of human A549 cells at 10 uM after 48 hrs; conditions: A549, 48 h, read-out: GI; how it was run: as §1
COLO 205 = assay: Growth inhibition of human COLO205 cells at 10 uM after 48 hrs; conditions: COLO 205, 48 h, read-out: GI; how it was run: as §1
Malme-3M = assay: Growth inhibition of human MALME-3M cells at 10 uM after 48 hrs; conditions: read-out: GI; how it was run: as §1
OVCAR-3 = assay: Growth inhibition of human OVCAR3 cells at 10 uM after 48 hrs; conditions: OVCAR-3, 48 h, read-out: GI; how it was run: as §1
SN12C = assay: Growth inhibition of human SN12C cells at 10 uM after 48 hrs; conditions: read-out: GI; how it was run: as §2
786-0 = assay: Growth inhibition of human 786-0 cells at 10 uM after 48 hrs; conditions: 786-0, 48 h, read-out: GI; how it was run: as §1
ACHN = assay: Growth inhibition of human ACHN cells at 10 uM after 48 hrs; conditions: read-out: GI; how it was run: as §1
[12] = Growth inhibition of human RXF393 cells at 10 uM after 48 hrs; conditions: RXF 393, 48 h, read-out: GI; how it was run: as §1
BT-549 = assay: Growth inhibition of human BT549 cells at 10 uM after 48 hrs; conditions: BT-549, 48 h, read-out: GI; how it was run: as §1
DU-145 = assay: Growth inhibition of human DU145 cells at 10 uM after 48 hrs; conditions: DU-145, 48 h, read-out: GI; how it was run: as §1
[13] = Growth inhibition of human HOP92 cells at 10 uM after 48 hrs; conditions: HOP-92, 48 h, read-out: GI; how it was run: as §1
CAKI-1 = assay: Growth inhibition of human CAKI-1 cells at 10 uM after 48 hrs; conditions: CAKI-1, 48 h, read-out: GI; how it was run: as §1

Q: Which results are given for COc1cc(/C=C2\CCCc3c2nc(N)nc3-c2cc(OC)c(OC)c(OC)c2)cc(OC)c1OC?
A: inhibition of growth at 10 µM (K562): 93.6%; inhibition of growth at 10 µM [1]: 73.1%; inhibition of growth at 10 µM [2]: 74.1%; inhibition of growth at 10 µM (MDA-MB-231): 71.1%; inhibition of growth at 10 µM (SR): 99%; inhibition of growth at 10 µM [3]: 63%; inhibition of growth at 10 µM [4]: 96.1%; GI50 [5]: 1.3 µM; TGI [5]: 20 µM; CC50 [5]: > 100 µM; inhibition of growth at 10 µM (TK-10): < 30%; inhibition of growth at 10 µM (PC-3): 74.1%; inhibition of growth at 10 µM (T47D): 72.5%; GI50 [6]: 2 µM; LC50 (concentration killing 50% of cells) [6]: > 100 µM; TGI [6]: 69.2 µM; inhibition of growth at 10 µM [7]: 93.2%; inhibition of growth at 10 µM (SK-OV-3): 92.8%; inhibition of growth at 10 µM [8]: 44%; inhibition of growth at 10 µM (NCI-H322M): < 30%; inhibition of growth at 10 µM (NCI-H23): 88.4%; inhibition of growth at 10 µM (SK-MEL-28): 75.1%; inhibition of growth at 10 µM [9]: 65.7%; GI50 [10]: 3.3 µM; TGI [10]: > 100 µM; CC50 [10]: > 100 µM; inhibition of growth at 10 µM (MCF7): 57%; inhibition of growth at 10 µM (SNB-19): 38.5%; inhibition of growth at 10 µM (SF-268): 84.9%; inhibition of growth at 10 µM (CCRF-CEM): 97.1%; CC50 [11]: > 100 µM; GI50 [11]: 1.8 µM; TGI [11]: 20.8 µM; inhibition of growth at 10 µM (SNB-75): 54.3%

Q: Which results are given for COc1cc(/C=C2\CCCc3c2nc(C)nc3-c2cc(OC)c(OC)c(OC)c2)cc(OC)c1OC?
A: inhibition of growth at 10 µM (K562): 88.9%; inhibition of growth at 10 µM [1]: 57.8%; inhibition of growth at 10 µM [2]: 86.5%; inhibition of growth at 10 µM (OVCAR-8): 94.1%; inhibition of growth at 10 µM (MDA-MB-231): 86.9%; inhibition of growth at 10 µM (SR): < 30%; inhibition of growth at 10 µM (MDA-MB-435): 94.8%; inhibition of growth at 10 µM [3]: 51.4%; inhibition of growth at 10 µM [4]: 85.6%; GI50 [5]: 1.4 µM; TGI [5]: 3.1 µM; CC50 [5]: > 100 µM; inhibition of growth at 10 µM (TK-10): 55.5%; inhibition of growth at 10 µM (PC-3): 57.4%; inhibition of growth at 10 µM (HT-29): 92.1%; inhibition of growth at 10 µM (SK-MEL-5): 80.9%; inhibition of growth at 10 µM (NCI-H226): 62.4%; inhibition of growth at 10 µM (T47D): < 30%; inhibition of growth at 10 µM (A549): 83.8%; GI50 [6]: 2.6 µM; LC50 (concentration killing 50% of cells) [6]: > 100 µM; TGI [6]: 80.8 µM; inhibition of growth at 10 µM (COLO 205): 80.9%; inhibition of growth at 10 µM (Malme-3M): 69.8%; inhibition of growth at 10 µM (OVCAR-3): 72%; inhibition of growth at 10 µM [7]: 89.2%; inhibition of growth at 10 µM (SN12C): 89.2%; inhibition of growth at 10 µM (786-0): 82%; inhibition of growth at 10 µM (ACHN): 87.5%; inhibition of growth at 10 µM [12]: 77.4%; inhibition of growth at 10 µM (BT-549): 97.1%; inhibition of growth at 10 µM (SK-OV-3): 56.1%; inhibition of growth at 10 µM [8]: < 30%; inhibition of growth at 10 µM (NCI-H322M): 58.9%; inhibition of growth at 10 µM (NCI-H23): 66.1%; inhibition of growth at 10 µM (SK-MEL-28): 68.1%; inhibition of growth at 10 µM [9]: 48.9%; GI50 [10]: 34.5 µM; TGI [10]: > 100 µM; CC50 [10]: > 100 µM; inhibition of growth at 10 µM (DU-145): 95.1%; inhibition of growth at 10 µM (MCF7): 77%; inhibition of growth at 10 µM [13]: < 30%; inhibition of growth at 10 µM (CAKI-1): 88.6%; inhibition of growth at 10 µM (SNB-19): 38.8%; inhibition of growth at 10 µM (SF-268): 78.8%; CC50 [11]: > 100 µM; GI50 [11]: 2.2 µM; TGI [11]: 42 µM; inhibition of growth at 10 µM (SNB-75): 78.1%

Source: ChEMBL document CHEMBL3112482, “Nonclassical antifolates, part 5. Benzodiazepine analogs as a new class of DHFR inhibitors: synthesis, antitumor testing and molecular modeling study” (Eur J Med Chem, 2014)
